CAL PDZ FP-1 – blocks peptide binding to the human CAL PDZ domain. purified CAL PDZ, TMR-peptide fluorescence polarization, 1 h. hit rate 0.92% among 300,000. Q9HD26. inhibition, % at 24.9 µM. AID 602252;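 active = mean inhibition of at least 30% with at least half of replicates also reaching 30%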;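 note: 0% = DMSO neutral control and 100% = excess unlabeled competitor peptide PRC23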
dFosB activator – activators of mouse delta FosB homodimer; P13346; purified delta FosB, TAMRA-CDK5 oligo fluorescence polarization; percent of positive-control signal above neutral wells; activation, % at 25 µM; hit rate 0.99% among 340,000; AID 493131;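 active = mean activation above about 17%, with every replicate also reaching it, limit read from the data, passing the limit was not always enough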
SR-BI uptake up – SR-BI HDL lipid transfer activation. CHO ldlA[mSR-BI] cells, DiI-HDL uptake fluorescence, 3 h; 100 = double the neutral-control signal. activation, % at 12.5 µM. hit rate 0.096% among 320,000. AID 504775;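 active = mean replicate activation of at least 60% and every replicate at or above 60%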;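 note: 0% = median plate neutral-control signal and 100% = twice that signal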
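Test system: SR-BI-overexpressing, LDLR-lacking CHO cells; Also added: labelled HDL, 10 µg/mL; Measured by: bottom-read cell fluorescence after medium removal, ex 550/em 595 nm; Timing: 3 h uptake period with compound, 37 °C; Buffer or medium: F12, 0.5% BSA, 25 mM HEPES; Doses: single compound concentration, delivered by pin transfer.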
SR-BI DiI inh – inhibitors of mouse SR-BI mediated HDL lipid uptake. AID 488896. hit rate 0.96% among 320,000. inhibition, % at 12.5 µM. ldlA[mSR-BI] CHO cells, DiI-HDL uptake fluorescence, 3 h. Q61009;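 active = mean replicate inhibition of at least 70% and a set share of replicates each scoring 70 or more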;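 note: 0% = median of neutral control wells and 100% = median of positive control wells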
Target sequence (Q61009 whole entry, looked up): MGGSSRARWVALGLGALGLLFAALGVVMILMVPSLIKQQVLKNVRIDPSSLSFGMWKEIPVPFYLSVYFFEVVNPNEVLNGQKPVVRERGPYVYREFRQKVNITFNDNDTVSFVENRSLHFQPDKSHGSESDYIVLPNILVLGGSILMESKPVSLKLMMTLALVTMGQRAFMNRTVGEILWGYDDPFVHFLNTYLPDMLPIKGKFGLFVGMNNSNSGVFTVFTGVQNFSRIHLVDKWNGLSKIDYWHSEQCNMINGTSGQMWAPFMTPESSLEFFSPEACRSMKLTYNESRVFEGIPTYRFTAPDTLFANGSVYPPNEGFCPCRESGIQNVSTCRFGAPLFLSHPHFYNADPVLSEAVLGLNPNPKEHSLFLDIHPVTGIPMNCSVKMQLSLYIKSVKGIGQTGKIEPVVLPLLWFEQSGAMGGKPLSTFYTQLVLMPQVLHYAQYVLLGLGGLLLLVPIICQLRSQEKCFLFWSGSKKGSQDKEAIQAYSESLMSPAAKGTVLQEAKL
CAL PDZ FP-2 – blocks peptide binding to human CAL PDZ domain; inhibition, % at 20 µM; purified CAL PDZ, TMR-peptide fluorescence polarization, 1 h; hit rate 0.02% among 330,000; AID 504414; Q9HD26;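 active = highest replicate inhibition of at least 40%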;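 note: plate controls were DMSO neutral control wells for no effect and unlabeled competitor peptide control wells for full effect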
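Read-out basis: mP drop reported as inhibition | Assay system: Tagged CAL PDZ protein CerCALP, purified | Benchmarks: Unlabelled peptide for full inhibition, DMSO wells as neutral | Schedule: 1 h incubation at room temperature before polarization reading | Buffer or medium: Sodium phosphate/NaCl buffer pH 7.4 with TCEP, IgG, Thesit | Doses: Single point, 20 µM | Measured by: Fluorescence polarization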
* = called active by the depositor; ? = inconclusive; · = no result shown; + = active, no number. Compounds with a hit are over-represented: about 2.8% of the library has one in this group of screens.

SMILES	CAL PDZ FP-1	dFosB activator	SR-BI uptake up	SR-BI DiI inh	CAL PDZ FP-2
CN(Cc1c(C(=O)N/N=C/c2ccc(O)cc2)nnn1-c1nonc1N)C1CCCCC1	-1.6	28.6*	2.2	-2.2	-3.2
CN(C(=O)COC(=O)c1ccc(Br)c(S(=O)(=O)N2CCOCC2)c1)C1CCCCC1	+	-9.0	-24.0	24.0	12.0
COC(=O)[C@H](Cc1ccccc1)NC(=O)C1(OC(C)=O)CC(OC(C)=O)C(OC(C)=O)C(OC(C)=O)C1 (stereo partly drawn)	-4.5	-7.7	4.3	-4.3	-0.9
O=C(Nc1ccc(Cl)c(S(=O)(=O)N2CCOCC2)c1)c1cc(-c2ccccn2)nc2ccccc12	·	6.0	-82.7	82.7*	-3.1
COc1cc(OC)cc(C(=O)NC(=S)Nc2cc3oc4ccccc4c3cc2OC)c1	-3.2	-10.3	-80.6	80.6*	-0.9
Nc1ccc2c(c1)C(=O)C(=O)c1ccccc1-2	0.0	1.0	-4.9	4.9	0.8
CCOc1ccc(/C=C(\C#N)C(=O)Nc2cccnc2)cc1	2.0	-4.0	8.3	-8.3	-1.1
C=C(NC(=O)C(=C)NC(=O)c1csc(C2=NC3c4csc(n4)C4NC(=O)c5csc(n5)C(C(C)(O)C(C)O)NC(=O)C5CSC(=N5)/C(=C/C)NC(=O)C(C(C)O)NC(=O)c5csc(n5)C3(CC2)NC(=O)C(C)NC(=O)C(=C)NC(=O)C(=C)NC(=O)C(C(C)C)NC2C=Cc3c(C(C)O)cc(nc3C2O)C(=O)OC4C)n1)C(N)=O (stereo not drawn)	-3.7	17.5*	143.3*	-143.3	-2.3
O=C(COC(=O)c1ccc2c(c1)OCCO2)NCCc1ccccc1	-2.3	-12.5	9.8	-9.8	-3.2
O=C(COC(=O)c1ccc2ncsc2c1)NCc1cccc(Cl)c1	-2.9	-13.1	-1.1	1.1	-1.3
CN(C)CCn1c2c(c(SCC(=O)NCc3ccccc3)nc1=O)CCCC2	·	-5.1	54.5	-54.5	-0.5
COc1ccc(S(=O)(=O)Nc2ccc3c(c2)C(=O)N([C@H](C)CO)C[C@H](C)[C@@H](CN(C)S(=O)(=O)c2c(C)noc2C)O3)cc1	0.9	1.0	-1.4	1.4	-0.8
CC(C)CC1Nc2ncnc(N3CCN(c4ccccn4)CC3)c2N(Cc2ccccc2)C1=O (stereo not drawn)	0.7	-2.6	21.0	-21.0	-0.1
CCOc1ccccc1C(=O)NCC(=O)OCC(=O)N1CCCC1	44.2*	2.8	-9.3	9.3	0.1
CS(=O)(=O)N(CC(=O)N1CCc2ccccc2C1)c1ccccc1Br	-1.7	-1.4	47.3	-47.3	-1.1
COCCN(C(=O)CSc1nnc(-c2ccccc2F)n1C)c1c(N)n(Cc2ccccc2)c(=O)[nH]c1=O	44.7*	1.1	15.6	-15.6	-1.0
COc1ccc(-c2c(-c3cc(OC)cc(OC)c3)n(C)c3ccc(-c4ccc5cc[nH]c5c4)cc23)cc1	-2.2	-9.1	-85.1	85.1*	-0.1
Cc1ccc(C2(C)NC(=O)N(CC(=O)Nc3ccc(S(=O)(=O)Nc4nccs4)cc3)C2=O)cc1 (stereo not drawn)	-1.5	-5.0	19.0	-19.0	-2.2
Cc1nc(N2CCCCC2)c2c(C)c(C(=O)Nc3cccc(C(F)(F)F)c3)sc2n1	-3.1	-3.9	-77.8	77.8*	-2.5
COc1cc(/C=C/c2ccc3cccc(O)c3n2)cc(Br)c1OC	-4.1	-6.1	-82.4	82.4*	-0.8
CCSc1ccc(C(=O)Nc2cccc(C)n2)cc1[N+](=O)[O-]	-2.7	7.4	-59.6	59.6	0.8
O=C1Nc2ccccc2Oc2cc([N+](=O)[O-])ccc21	-0.2	13.3	-21.0	21.0	-1.7
CCc1c(C(=O)N/N=C/c2sccc2C)nnn1-c1nonc1N	-1.5	14.2	-77.0	77.0*	-1.6
Cc1ccc(C(C(=O)NC2CCCCC2)N(Cc2cccnc2)C(=O)c2csnn2)cc1 (stereo not drawn)	·	-12.8	·	·	-1.2
COc1ccc(-c2cc(C(=O)Nc3c(C)n(C)n(-c4ccccc4)c3=O)c3ccccc3n2)cc1OC	-3.3	-5.4	-91.9	91.9*	-2.5
SMILES	CAL PDZ FP-1	dFosB activator	SR-BI uptake up	SR-BI DiI inh	CAL PDZ FP-2
Cn1c(=O)c2[nH]c(CCNC(=O)c3ccccc3)nc2n(C)c1=O	-4.3	1.3	16.2	-16.2	-0.3
Cc1cc(OCC(O)CN2CCc3ccccc3C2)ccc1Cl (stereo not drawn)	-2.1	-1.7	-3.7	3.7	·
Cn1c(/C=C(\C#N)C(N)=S)ccc1-c1ccc(Br)cc1	·	0.4	-73.6	73.6*	2.3
CC(C)CC(=NNC(=O)c1ccncc1)c1cc(Cl)ccc1O	·	-3.0	-126.9	126.9*	-0.5
COc1ccc(-n2c(CNC(=O)COc3ccccc3)n[nH]c2=S)cc1	41.0*	5.9	11.2	-11.2	-0.3
COc1cccc(/C=C2\SC(=S)N(CCC(=O)Nc3ccc(O)cc3)C2=O)c1	-2.1	?	-8.5	8.5	0.5
CC(C)CCN1CCN=C1Nc1ccccc1	28.6	-3.2	-0.9	0.9	-1.0

Assay outcomes (PubChem BioAssay)
